# Measured values as given in ChEMBL document CHEMBL1687906, “Discovery of novel and potent orally active calcium-sensing receptor antagonists that stimulate pulselike parathyroid hormone secretion: synthesis and structure-activity relationships of tetrahydropyrazolopyrimidine derivatives” (J Med Chem, 2011).
# Active and inactive are the calls of the source. The calls are words filed in the database; no cut-off is given here.
# Assays:
# [1] = biological target: T1, Extracellular calcium-sensing receptor (Homo sapiens, UniProt P41180); assay: Inhibition of CaSR expressed in CHO cells incubated with compound for 10 mins measured after 1 hr by [35S]GTPgammaS binding assay; assay type: functional, cell-based
# T1 sequence (P41180 whole entry): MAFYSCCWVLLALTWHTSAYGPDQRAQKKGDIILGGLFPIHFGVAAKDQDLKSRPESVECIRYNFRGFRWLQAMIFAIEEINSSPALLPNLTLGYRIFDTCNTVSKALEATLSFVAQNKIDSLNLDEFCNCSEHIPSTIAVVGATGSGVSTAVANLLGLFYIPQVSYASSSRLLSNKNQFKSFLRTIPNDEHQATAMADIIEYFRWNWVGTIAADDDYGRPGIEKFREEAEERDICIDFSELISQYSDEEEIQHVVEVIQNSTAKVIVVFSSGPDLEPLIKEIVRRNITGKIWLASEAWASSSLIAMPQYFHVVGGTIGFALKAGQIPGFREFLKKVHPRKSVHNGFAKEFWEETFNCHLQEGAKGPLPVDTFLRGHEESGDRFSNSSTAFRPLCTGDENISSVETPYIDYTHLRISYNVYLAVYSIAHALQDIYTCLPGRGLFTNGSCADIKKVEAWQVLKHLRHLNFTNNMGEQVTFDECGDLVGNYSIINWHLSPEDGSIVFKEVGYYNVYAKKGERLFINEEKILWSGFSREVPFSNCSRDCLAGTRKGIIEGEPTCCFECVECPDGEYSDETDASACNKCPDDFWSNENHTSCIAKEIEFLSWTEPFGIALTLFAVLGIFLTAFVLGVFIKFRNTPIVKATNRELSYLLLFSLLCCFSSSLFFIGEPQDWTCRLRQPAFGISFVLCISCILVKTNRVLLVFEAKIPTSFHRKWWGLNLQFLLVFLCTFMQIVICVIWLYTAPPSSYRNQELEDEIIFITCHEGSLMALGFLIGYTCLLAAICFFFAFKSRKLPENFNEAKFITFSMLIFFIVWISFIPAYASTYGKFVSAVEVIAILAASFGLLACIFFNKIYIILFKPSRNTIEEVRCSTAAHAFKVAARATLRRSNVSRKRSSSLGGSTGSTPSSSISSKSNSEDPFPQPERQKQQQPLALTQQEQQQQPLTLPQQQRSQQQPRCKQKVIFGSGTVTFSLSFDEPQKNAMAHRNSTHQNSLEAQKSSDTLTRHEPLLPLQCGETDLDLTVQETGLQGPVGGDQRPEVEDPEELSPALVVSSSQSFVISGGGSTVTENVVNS
# Procedure, shortened: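 Membranes from CaSR-expressing CHO cells preincubated with compound for 10 min. Binding then run 1 h at room temperature in 20 mM HEPES pH 7.4, 100 mM NaCl, 1 mM MgCl2, 167 μg/mL DTT, 5 μM GDP, 0.4 nM [35S]GTPγS and 6 mM CaCl2. Samples filtered through GF/C and washed with PBS; radioactivity counted by scintillation. IC50 obtained by nonlinear regression.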
# [2] = Metabolic stability in rat hepatic microsomes after 20 mins by HPLC/MS analysis; assay type: ADME; settings: liver microsomes, read-out: Stability
# Procedure, shortened: (§1)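 Hepatic microsomes, 0.2 mg/mL protein, in 50 mmol/L potassium phosphate pH 7.4 with […] test compound. An NADPH-generating system (MgCl2, glucose-6-phosphate, β-NADP+, G6PDH) added at 10% of the reaction volume. Incubated at 37 °C for 0 and 20 min.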
# [3] = Metabolic stability in human hepatic microsomes after 20 mins by HPLC/MS analysis; assay type: ADME; settings: liver microsomes, read-out: Stability; procedure, shortened: as §1
# [4] = Thermodynamic solubility of the compound in aqueous buffer containing 20 mmol/L sodium glycochenodeoxycholate at pH 6.8 by HPLC analysis; assay type: physicochemical; settings: aqueous buffer with 20 mmol/L sodium glycochenodeoxycholate
# Procedure, shortened: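 Compound added to pH 6.8 aqueous buffer containing 20 mmol/L sodium glycochenodeoxycholate; after incubation, precipitate removed by filtration and filtrate concentration determined by HPLC.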
# [5] = AUC (0 to 24 hrs) in Crl:CD(SD) rat at 10 mg/kg, po; assay type: ADME, organism-based; design: time < 24 hr, dose 10 mg/kg, route oral; settings: plasma
# Procedure, shortened: (§2)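 Nonfasted female Crl:CD(SD) rats, 12 weeks old, n = 3, given 10 mg/kg orally as a 0.5% methylcellulose suspension. Plasma collected at 0.25, 0.5, 1, 2, 4, 8 and 24 h, deproteinized with acetonitrile, diluted with 0.01 mol/L ammonium acetate. Drug measured by HPLC on an ODS column, ammonium acetate/acetonitrile 3/7, 40 °C, UV 262 nm.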
# [6] = Cmax in Crl:CD(SD) rat at 10 mg/kg, po; assay type: ADME, organism-based; design: dose 10 mg/kg, route oral; settings: in vivo; procedure, shortened: as §2
# Rattus norvegicus [7] = assay: Increase of PTH level in rat plasma at 10 mg/kg, po after 30 mins by ELISA; assay type: functional
# Rattus norvegicus [8] = assay: Induction of bone formation in osteopenic ovariectomized CD(SD)IGS rat model assessed as plasma osteocalcin level at 10 mg/kg, po administered once daily for 3 months measured after 2 months by RIA (reference value: 21.1+/- 2.4 ng/ml); assay type: functional
# Rattus norvegicus [9] = assay: Induction of bone formation in osteopenic ovariectomized CD(SD)IGS rat model assessed as proximal tibia bone mineral density at 10 mg/kg, po administered once daily for 3 months measured after 1 day last post treatment (reference value: 649+/- 8 mg/cm3); assay type: functional
# [10] = Tmax in Crl:CD(SD) rat at 10 mg/kg, po; assay type: ADME, organism-based; design: dose 10 mg/kg, route oral; settings: in vivo; procedure, shortened: as §2
# Rattus norvegicus [11] = assay: Induction of bone formation in osteopenic ovariectomized CD(SD)IGS rat model assessed as distal femur BMD at 10 mg/kg, po administered once daily for 3 months measured after 1 day last post treatment (reference value: 622+/- 7 mg/cm3); assay type: functional
# [12] = Mean residence time in Crl:CD(SD) rat at 10 mg/kg, po; assay type: ADME, organism-based; design: dose 10 mg/kg, route oral; settings: in vivo; procedure, shortened: as §2
# Caco-2 [13] = assay: Apparent permeability across apical to basolateral side in human Caco2 cells at 10 umol/L; assay type: ADME, cell-based; settings: caco-2, 10 µM
# Procedure, shortened: (§3)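 Confluent Caco-2 monolayers on collagen-coated polycarbonate Transwell membranes. Buffer is HBSS with 10 mmol/L HEPES, 15 mmol/L glucose and 1% BSA, pH 7.3-7.5. Compound at 10 μmol/L dosed apically (A-to-B) or basolaterally (B-to-A), 37 °C, 5% CO2. Receivers sampled at 1 and 2 h. Lucifer yellow integrity check and cell-free blank run. LC/MS/MS read-out; Papp calculated; duplicates.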
# Caco-2 [14] = assay: Apparent permeability across apical to basolateral side of human Caco2 cells at 10 umol/L; assay type: ADME, cell-based; settings: caco-2, 10 µM, in the assay text read “basolateral to apical” for “apical to basolateral”; procedure, shortened: as §3
# Rattus norvegicus [15] = assay: Increase of PTH level in rat plasma at 10 mg/kg, po after 2 hrs by ELISA; assay type: functional, organism-based; design: dose 10 mg/kg
Structure (SMILES),IC50 [1] [nM],solubility thermodynamic [4] [µg/mL],further results
CCC(CC)(NC(=O)c1cnn2c1NC(c1ccccc1)CC2(C)C)c1ccc(COC(C)=O)cc1 (stereo not drawn),14,,
CCC(CC)(NC(=O)c1cnn2c1NC(c1ccccc1)CC2(C)C)c1ccc(C)cc1.CS(=O)(=O)O (stereo not drawn),,118,
CCC(=O)Oc1ccc(C(CC)(CC)NC(=O)c2cnn3c2NC(c2ccccc2)CC3(C)C)cc1 (stereo not drawn),12,,
O=C(NCc1ccc(C(F)(F)F)cc1)c1cnn2c1N[C@H](c1ccccc1)C[C@@H]2C(F)(F)F,2900,,
O=C(NC(c1ccccc1)c1ccccc1)c1cnn2c1N[C@H](c1ccccc1)C[C@@H]2C(F)(F)F,380,,
CCC(CC)(NC(=O)c1cnn2c1NC(c1ccccc1)CC2(C)C)c1ccccc1 (stereo not drawn),3.4,22.3,microsomal CLint [2]: 215 µL/min/mg; microsomal CLint [3]: 209 µL/min/mg
CCC(CC)(NC(=O)c1cnn2c1NC(c1ccccc1)CC2(C)C)c1ccc(Cl)cc1.CS(=O)(=O)O (stereo not drawn),,164,
CCC(CC)(NC(=O)c1cnn2c1NC(c1ccccc1)CC2(C)C)c1cccc(F)c1 (stereo not drawn),25,,
CCC(CC)(NC(=O)c1cnn2c1NC(c1ccccc1)CC2(C)C)c1cccc(Cl)c1 (stereo not drawn),17,,
CCC(CC)(NC(=O)c1cnn2c1NC(c1ccccc1)CC2(C)C)c1ccc(OCc2ccccc2)cc1 (stereo not drawn),8.5,24.3,microsomal CLint [2]: 24 µL/min/mg; microsomal CLint [3]: 48 µL/min/mg
CCC(CC)(NC(=O)c1cnn2c1NC(c1ccccc1)CC2(C)C)c1ccc(Cl)cc1.O=S(=O)(O)O (stereo not drawn),,202,
CCC(CC)(NC(=O)c1cnn2c1NC(c1ccccc1)CC2(C)C)c1ccccc1F (stereo not drawn),12,,
CC1(C)CC(c2ccccc2)Nc2c(C(=O)NC(c3ccc(C(F)(F)F)cc3)(C3CCCCC3)C3CCCCC3)cnn21 (stereo not drawn),150,,
CCC(CC)(NC(=O)c1cnn2c1NC(c1ccccc1)CC2(C)C)c1ccc(C)cc1 (racemic),,,Activity (Rattus norvegicus [15]): inactive
CCOC(=O)c1ccc(C(CC)(CC)NC(=O)c2cnn3c2NC(c2ccccc2)CC3(C)C)cc1 (stereo not drawn) [listing 2 of 2 here],,,microsomal CLint [2]: 138 µL/min/mg; microsomal CLint [3]: 91 µL/min/mg

# Second part, led by results:
IC50 [1] [nM],solubility thermodynamic [4] [µg/mL],Structure (SMILES),further results
7.3,8.5,CCC(CC)(NC(=O)c1cnn2c1NC(c1ccccc1)CC2(C)C)c1ccc(F)cc1 (stereo not drawn),microsomal CLint [2]: 129 µL/min/mg; microsomal CLint [3]: 89 µL/min/mg
3.5,,CC(C)(NC(=O)c1cnn2c1NC(c1ccccc1)CC2(C)C)c1ccc(C(F)(F)F)cc1 (stereo not drawn),
31,,CCC(CC)(NC(=O)c1cnn2c1N[C@H](c1ccccc1)CC2(C)C)c1ccc(C)cc1,
5.2,5.4,CCOC(=O)c1ccc(C(CC)(CC)NC(=O)c2cnn3c2NC(c2ccccc2)CC3(C)C)cc1 (stereo not drawn) [listing 1 of 2 here],
23,,CCCCC(CCCC)(NC(=O)c1cnn2c1NC(c1ccccc1)CC2(C)C)c1ccc(C(F)(F)F)cc1 (stereo not drawn),
30,,CC(C)C(NC(=O)c1cnn2c1NC(c1ccccc1)CC2(C)C)(c1ccc(C(F)(F)F)cc1)C(C)C (stereo not drawn),
4.9,140,CCC(CC)(NC(=O)c1cnn2c1NC(c1ccccc1)CC2(C)C)c1ccc(C)cc1.Cl (racemic),AUC(0-t) at 24 h [5]: 2460 ng·h/mL; Cmax [6]: 374 ng/mL; Activity (Rattus norvegicus [7]): 120 pg/mL; Activity (Rattus norvegicus [8]): 28.4 ng/mL; Activity (Rattus norvegicus [9]): 700 mg/cm3; Tmax [10]: 40.2 min; Activity (Rattus norvegicus [11]): 660 mg/cm3; MRT [12]: 5.65 h; Papp (Caco-2 [13]): 58.9 10^-6 cm/s; Papp (Caco-2 [14]): 42.7 10^-6 cm/s
6.6,59.6,CCC(CC)(NC(=O)c1cnn2c1NC(c1ccccc1)CC2(C)C)c1ccc(OC)cc1 (stereo not drawn),microsomal CLint [2]: 158 µL/min/mg; microsomal CLint [3]: 67 µL/min/mg
7.6,4.6,CCC(CC)(NC(=O)c1cnn2c1NC(c1ccccc1)CC2(C)C)c1ccc(C(F)(F)F)cc1 (stereo not drawn),microsomal CLint [2]: 13 µL/min/mg; microsomal CLint [3]: 14 µL/min/mg; Papp (Caco-2 [13]): 32.7 10^-6 cm/s; Papp (Caco-2 [14]): 24.2 10^-6 cm/s
,202,CC(=O)O.CCC(CC)(NC(=O)c1cnn2c1NC(c1ccccc1)CC2(C)C)c1ccc(Cl)cc1 (stereo not drawn),
4.4,,CCCC(CCC)(NC(=O)c1cnn2c1NC(c1ccccc1)CC2(C)C)c1ccc(C(F)(F)F)cc1 (stereo not drawn),
2.3,,CCC(CC)(NC(=O)c1cnn2c1N[C@@H](c1ccccc1)CC2(C)C)c1ccc(C)cc1,
5.5,15.6,CCC(CC)(NC(=O)c1cnn2c1NC(c1ccccc1)CC2(C)C)c1ccc(C)cc1 (stereo not drawn),microsomal CLint [2]: 164 µL/min/mg; microsomal CLint [3]: 122 µL/min/mg
7.4,54,CCC(CC)(NC(=O)c1cnn2c1NC(c1ccccc1)CC2(C)C)c1ccc(Cl)cc1 (stereo not drawn),microsomal CLint [2]: 57 µL/min/mg; microsomal CLint [3]: 18 µL/min/mg; Papp (Caco-2 [13]): 52.6 10^-6 cm/s; Papp (Caco-2 [14]): 36.8 10^-6 cm/s
,126,CCC(CC)(NC(=O)c1cnn2c1NC(c1ccccc1)CC2(C)C)c1ccc(Cl)cc1.Cl (stereo not drawn),AUC(0-t) at 24 h [5]: 2460 ng·h/mL; Cmax [6]: 374 ng/mL; Tmax [10]: 40.2 min; MRT [12]: 5.65 h
31,,CCC(CC)(NC(=O)c1cnn2c1NC(c1ccccc1)CC2(C)C)c1ccc(OC(C)=O)cc1 (stereo not drawn),
